# Laboratory results taken from ChEMBL document CHEMBL2163188, “Discovery of piragliatin--first glucokinase activator studied in type 2 diabetic patients” (J Med Chem, 2012).
# Target: T1, Hexokinase-4 (Homo sapiens) (UniProt P35557)
# T1 sequence (whole entry): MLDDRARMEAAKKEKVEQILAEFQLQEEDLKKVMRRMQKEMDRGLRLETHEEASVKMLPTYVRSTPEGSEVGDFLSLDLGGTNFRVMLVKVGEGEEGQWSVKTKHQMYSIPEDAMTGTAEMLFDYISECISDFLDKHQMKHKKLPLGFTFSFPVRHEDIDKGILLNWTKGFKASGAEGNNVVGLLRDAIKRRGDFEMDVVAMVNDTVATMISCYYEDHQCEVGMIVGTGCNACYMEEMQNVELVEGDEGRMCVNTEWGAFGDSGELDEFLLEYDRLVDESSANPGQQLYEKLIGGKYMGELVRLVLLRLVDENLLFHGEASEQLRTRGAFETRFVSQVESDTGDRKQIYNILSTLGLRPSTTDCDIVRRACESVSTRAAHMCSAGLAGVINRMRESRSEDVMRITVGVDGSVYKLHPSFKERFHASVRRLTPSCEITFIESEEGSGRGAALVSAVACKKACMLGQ
# Assay: Activation of human recombinant glucokinase assessed as concentration required for 1.5 fold increase in enzymatic activity
# Method in brief: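 Human recombinant GK; activator at fixed concentrations from ∼0.010 to 30 μM, each in duplicate, with glucose held at 5 mM. SC1.5 is the activator concentration giving a 1.5-fold rise in enzymatic activity over untreated GK. Assay CV was about 15%.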
structure (smiles),measurement,value
CS(=O)(=O)c1ccc(C(CC2CCCC2)C(=O)Nc2nccs2)cc1[N+](=O)[O-] (racemic),Activity,0.065 µM
